Results published in article PMC3119721 (Biochemistry, 2011).
Values belong to the molecule of their own block, whether it stands above or below them.

Experiments:
[1] = test system: Nc1ncnc2c1ncn2[C@@H]1O[C@H](COP(=O)(O)OP(=O)(O)OP(=O)(O)O)[C@@H](O)[C@H]1O; assay: purified protein; format: biochemical, Methylorubrum extorquens; conditions: printed as D180X; 55 μM HOCbl (reduced to cob(I)alamin), ATP 0.5-300 μM
[2] = target: PduO-type ATP-dependent cob(I)alamin adenosyltransferase (ATR) (Methylorubrum extorquens, UniProt C5AZG1, DEL180-190); assay: isothermal titration calorimetry; format: binding
Method in brief: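 Recombinant His-tagged M. extorquens ATR, D180X mutant, expressed in E. coli BL21(DE3) and Ni-NTA purified. 40–45 μM protein in 50 mM HEPES pH 8, 0.3 M KCl, 10 mM MgCl2, 5% glycerol at 4 °C, titrated with 45 aliquots of 1–2 mM ATP or AdoCbl. KA, ΔH° and ΔS° were obtained from two-site (ATP) or single-site (AdoCbl) fits, in triplicate.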

[3] = substrate: Nc1ncnc2c1ncn2[C@@H]1O[C@H](COP(=O)(O)OP(=O)(O)OP(=O)(O)O)[C@@H](O)[C@H]1O; assay: purified protein; format: biochemical, Methylorubrum extorquens; conditions: apparent; 55 μM HOCbl (reduced to cob(I)alamin), ATP 0.5-300 μM

Molecule: PduO-type ATP-dependent cob(I)alamin adenosyltransferase (ATR) (Methylorubrum extorquens AM1; DEL180-190)
Km [1]: 9.5 ± 1.2 µM
kcat [1]: (2.5 ± 0.1) × 10^−1 s^−1
kcat/Km [1]: 27000 ± 1000 M⁻¹ s⁻¹

Kd [2]: 480 ± 20 nM
Molecule: Nc1ncnc2c1ncn2[C@@H]1O[C@H](COP(=O)(O)OP(=O)(O)OP(=O)(O)O)[C@@H](O)[C@H]1O [ATP]

B1: PduO-type ATP-dependent cob(I)alamin adenosyltransferase (ATR) (Methylorubrum extorquens AM1) (protein)
chain: MVKLNRIYTRTGDQGTTGLANGERRSKADLRVEAYGTVDETNACIGLARLTAEPALDAMLARIQNDLFDLGADLATPPSDKPLGYEPLRIVPAQVQRLETEIDALNANIPPLKSFVLPGGSAAAAALHLARTVCRRAERLVVALSGVESEAISGEALQYLNRLSDFLFVASRAANRDGADDVLWVPGQNR
Km [3]: 8.4 ± 1.4 µM
